{
  "source": "ChEMBL document CHEMBL5154815",
  "about": "“A Series of Substituted Bis-Aminotriazines Are Activators of the Natriuretic Peptide Receptor C” (J Med Chem, 2022)",
  "key": {"[1]": {"assay": "Mean residence time (0 to infinity) in fasted C57BL/6 mouse at 3 mg/kg, iv by LC-MS/MS analysis", "settings": "in vivo"}, "[2]": {"target": "T1, Atrial natriuretic peptide receptor 3 (Rattus norvegicus) (UniProt P41740)", "T1 sequence (whole entry)": "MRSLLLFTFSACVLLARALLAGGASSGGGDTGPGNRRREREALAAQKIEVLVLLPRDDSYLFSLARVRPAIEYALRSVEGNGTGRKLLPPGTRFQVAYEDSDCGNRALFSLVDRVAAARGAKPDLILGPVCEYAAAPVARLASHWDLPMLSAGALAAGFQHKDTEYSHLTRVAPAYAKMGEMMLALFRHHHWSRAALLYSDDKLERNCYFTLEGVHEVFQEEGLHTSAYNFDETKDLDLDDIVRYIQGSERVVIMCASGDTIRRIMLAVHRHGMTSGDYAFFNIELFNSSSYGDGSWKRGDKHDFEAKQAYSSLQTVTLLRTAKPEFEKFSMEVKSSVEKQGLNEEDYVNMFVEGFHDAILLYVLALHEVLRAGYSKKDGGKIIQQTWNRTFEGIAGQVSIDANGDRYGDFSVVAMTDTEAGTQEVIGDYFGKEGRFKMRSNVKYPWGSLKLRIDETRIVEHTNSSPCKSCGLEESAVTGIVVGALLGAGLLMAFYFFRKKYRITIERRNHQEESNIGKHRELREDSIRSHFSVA", "assay": "Agonist activity at NPRC in rat aorta assessed as inhibition of cANF4-23 induced vasorelaxation in presence of M372049 by Organ bath assay", "type": "tissue-based", "settings": "filed as agonist"}, "[3]": {"assay": "AUC (0 to infinity) in fasted C57BL/6 mouse at 10 mg/kg, po by LC-MS/MS analysis", "type": "ADME, organism-based", "set-up": "time infinity, dose 10 mg/kg, route po", "settings": "in vivo"}, "[4]": {"assay": "Volume of distribution at steady state in fasted C57BL/6 mouse at 3 mg/kg, iv by LC-MS/MS analysis", "type": "ADME, organism-based", "settings": "in vivo, read-out: Vdss"}, "[5]": {"assay": "Half life in fasted C57BL/6 mouse at 10 mg/kg, po by LC-MS/MS analysis", "type": "ADME, organism-based", "settings": "in vivo"}, "[6]": {"target": "T2, Atrial natriuretic peptide receptor 3 (Rattus norvegicus, UniProt P41740)", "T2 sequence (P41740 whole entry)": "T1 sequence (whole entry)", "assay": "Agonist activity at NPRC in rat small mesenteric arteries assessed as vasorelaxation preincubated with M372049 for 15 mins followed by compound treatment by Organ bath assay", "type": "tissue-based, Artery"}, "[7]": {"target": "T3, Atrial natriuretic peptide receptor 3 (Mus musculus, UniProt P70180)", "T3 sequence (P70180 whole entry)": "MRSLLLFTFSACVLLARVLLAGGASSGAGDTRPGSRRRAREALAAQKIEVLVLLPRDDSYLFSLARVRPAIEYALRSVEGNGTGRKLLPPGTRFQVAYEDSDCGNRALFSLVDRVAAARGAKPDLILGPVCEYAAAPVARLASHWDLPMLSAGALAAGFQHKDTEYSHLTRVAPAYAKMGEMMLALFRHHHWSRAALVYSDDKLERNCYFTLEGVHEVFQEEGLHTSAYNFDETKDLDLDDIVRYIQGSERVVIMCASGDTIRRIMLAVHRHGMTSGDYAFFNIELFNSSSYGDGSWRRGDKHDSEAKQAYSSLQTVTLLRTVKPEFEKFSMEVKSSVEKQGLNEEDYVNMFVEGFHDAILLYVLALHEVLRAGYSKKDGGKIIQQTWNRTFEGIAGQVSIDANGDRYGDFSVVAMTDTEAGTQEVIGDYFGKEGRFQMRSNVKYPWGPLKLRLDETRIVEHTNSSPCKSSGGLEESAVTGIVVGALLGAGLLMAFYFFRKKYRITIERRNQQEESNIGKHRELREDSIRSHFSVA", "assay": "Agonist activity at NPRC in knock out mouse mesenteric arteries assessed as vasorelaxation by Organ bath assay", "type": "tissue-based, Artery"}, "Cytochrome P450 1A2": {"target": "T4, Cytochrome P450 1A2 (Homo sapiens, UniProt P05177)", "T4 sequence (P05177 whole entry)": "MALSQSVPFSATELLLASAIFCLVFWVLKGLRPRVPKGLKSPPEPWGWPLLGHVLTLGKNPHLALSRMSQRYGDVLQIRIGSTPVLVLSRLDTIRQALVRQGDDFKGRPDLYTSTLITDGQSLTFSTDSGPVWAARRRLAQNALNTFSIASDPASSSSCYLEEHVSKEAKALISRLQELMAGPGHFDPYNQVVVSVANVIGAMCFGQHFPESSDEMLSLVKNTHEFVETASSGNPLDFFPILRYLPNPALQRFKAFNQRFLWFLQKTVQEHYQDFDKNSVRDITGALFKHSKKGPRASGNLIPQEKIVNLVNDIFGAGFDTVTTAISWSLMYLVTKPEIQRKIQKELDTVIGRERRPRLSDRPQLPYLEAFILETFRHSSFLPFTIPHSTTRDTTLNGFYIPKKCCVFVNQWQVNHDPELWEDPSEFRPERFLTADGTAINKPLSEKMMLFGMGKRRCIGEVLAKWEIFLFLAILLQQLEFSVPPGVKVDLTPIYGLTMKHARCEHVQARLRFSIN", "assay": "Inhibition of CYP1A2 in human liver microsomes using phenacetin as substrate preincubated for 10 mins followed by NADPH addition and measured after 10 mins by LC/MS/MS analysis"}, "[8]": {"assay": "Stability of compound in pooled human plasma assessed as half life measured upto 120 mins by LC/MS/MS analysis", "settings": "2 h"}, "[9]": {"target": "T3, Atrial natriuretic peptide receptor 3", "assay": "Agonist activity at NPRC in wild type mouse mesenteric arteries assessed as vasorelaxation by Organ bath assay", "type": "tissue-based, Artery"}, "[10]": {"target": "T2, Atrial natriuretic peptide receptor 3", "assay": "Agonist activity at NPRC in rat small mesenteric arteries assessed as vasorelaxation by Organ bath assay", "type": "tissue-based, Artery"}, "[11]": {"assay": "AUC (0 to infinity) in fasted C57BL/6 mouse at 3 mg/kg, iv by LC-MS/MS analysis", "type": "ADME, organism-based", "set-up": "time infinity, dose 3 mg/kg, route iv", "settings": "in vivo"}, "Cytochrome P450 2C19": {"target": "Cytochrome P450 2C19 (Homo sapiens, UniProt P33261)", "sequence (P33261 whole entry)": "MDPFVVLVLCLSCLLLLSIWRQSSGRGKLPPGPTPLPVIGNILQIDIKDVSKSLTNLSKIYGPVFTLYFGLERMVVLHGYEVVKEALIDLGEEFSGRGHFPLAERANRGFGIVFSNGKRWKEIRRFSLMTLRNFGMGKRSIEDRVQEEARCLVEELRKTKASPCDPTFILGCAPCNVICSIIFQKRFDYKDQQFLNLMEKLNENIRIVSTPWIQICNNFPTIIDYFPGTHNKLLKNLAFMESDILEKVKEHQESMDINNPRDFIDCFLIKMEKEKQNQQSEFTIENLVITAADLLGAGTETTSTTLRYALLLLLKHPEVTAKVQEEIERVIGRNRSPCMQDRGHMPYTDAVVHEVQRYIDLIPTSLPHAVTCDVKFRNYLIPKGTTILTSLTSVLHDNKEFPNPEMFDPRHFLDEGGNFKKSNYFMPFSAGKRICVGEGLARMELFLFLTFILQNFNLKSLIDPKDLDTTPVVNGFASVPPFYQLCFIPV", "assay": "Inhibition of CYP2C19 in human liver microsomes using S-mephenytoin as substrate preincubated for 10 mins followed by NADPH addition and measured after 20 mins by LC/MS/MS analysis"}, "[12]": {"assay": "Mean residence time (0 to infinity) in fasted C57BL/6 mouse at 10 mg/kg, po by LC-MS/MS analysis", "settings": "in vivo"}, "[13]": {"settings": "rat, hepatocytes, 20 min, 1 µM"}, "[14]": {"target": "T1, Atrial natriuretic peptide receptor 3 (Rattus norvegicus)", "assay": "Agonist activity at NPRC in rat small mesenteric arteries assessed as inhibition of cANF4-23 induced vasorelaxation in presence of osteocrin by Organ bath assay", "type": "tissue-based", "settings": "Artery, filed as agonist", "summary_of_the_method": "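Small mesenteric artery rings from male Wistar rats in classical tissue-bath pharmacology. Vessels were preincubated 15 min with M372049 10 μM or osteocrin 100 nM before the vasorelaxant response to test agents was assessed.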"}, "Cytochrome P450 2C9": {"target": "Cytochrome P450 2C9 (Homo sapiens, UniProt P11712)", "sequence (P11712 whole entry)": "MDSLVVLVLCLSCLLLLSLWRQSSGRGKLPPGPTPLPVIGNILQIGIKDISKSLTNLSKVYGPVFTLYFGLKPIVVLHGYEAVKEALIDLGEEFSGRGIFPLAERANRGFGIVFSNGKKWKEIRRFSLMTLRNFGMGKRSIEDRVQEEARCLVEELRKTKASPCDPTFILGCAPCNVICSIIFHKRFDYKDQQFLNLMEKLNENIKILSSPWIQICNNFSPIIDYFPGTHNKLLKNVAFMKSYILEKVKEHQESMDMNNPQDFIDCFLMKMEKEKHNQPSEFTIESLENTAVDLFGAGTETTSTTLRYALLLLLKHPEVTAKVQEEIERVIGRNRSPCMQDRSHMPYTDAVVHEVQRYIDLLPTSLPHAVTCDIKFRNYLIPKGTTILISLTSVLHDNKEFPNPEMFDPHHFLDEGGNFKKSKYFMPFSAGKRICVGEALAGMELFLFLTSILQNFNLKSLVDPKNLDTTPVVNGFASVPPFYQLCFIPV", "assay": "Inhibition of CYP2C9 in human liver microsomes using diclofenac as substrate preincubated for 10 mins followed by NADPH addition and measured after 10 mins by LC/MS/MS analysis"}, "[15]": {"assay": "Protein binding in human plasma by equilibrium dialysis assay"}, "in vivo": {"assay": "in vivo", "settings": "C57BL/6, mouse, po, 10 mg/kg"}},
  "note": "Activity calls are given as the source filed them. The calls are words filed in the database; no cut-off is given here.",
  "data": [
    {"compound": "CC(=O)Nc1ccc(Nc2ncnc(NCCC(=O)OC(C)(C)C)n2)cc1", "values": [
      {"measurement": "MRT inf", "setting": "[1]", "value": 0.262, "unit": "h"},
      {"measurement": "Activity", "setting": "[2]", "value": "Active"},
      {"measurement": "AUC(0-inf)", "setting": "[3]", "value": 653, "unit": "ng·h/mL"},
      {"measurement": "Vd", "setting": "[4]", "value": 1.75, "unit": "L/kg"},
      {"measurement": "half-life", "setting": "[5]", "value": 1.37, "unit": "h"},
      {"measurement": "EC50", "setting": "[6]", "value": 8.64, "unit": "µM"},
      {"measurement": "EC50", "setting": "[7]", "value": 10.1, "unit": "µM"},
      {"measurement": "IC50", "setting": "Cytochrome P450 1A2", "value": "> 50", "unit": "µM"},
      {"measurement": "t1/2", "setting": "[8]", "value": "> 2", "unit": "h"},
      {"measurement": "EC50", "setting": "[9]", "value": 1.58, "unit": "µM"},
      {"measurement": "EC50", "setting": "[10]", "value": 0.86, "unit": "µM"},
      {"measurement": "AUC(0-inf)", "setting": "[11]", "value": 448, "unit": "ng·h/mL"},
      {"measurement": "IC50", "setting": "Cytochrome P450 2C19", "value": "> 50", "unit": "µM"},
      {"measurement": "MRT inf", "setting": "[12]", "value": 1.33, "unit": "h"},
      {"measurement": "t1/2", "setting": "[13]", "value": 1.952, "unit": "h"},
      {"measurement": "Activity", "setting": "[14]", "value": "Active"},
      {"measurement": "IC50", "setting": "Cytochrome P450 2C9", "value": "> 50", "unit": "µM"},
      {"measurement": "PPB", "setting": "[15]", "value": 71, "unit": "%"},
      {"measurement": "Tmax", "setting": "in vivo", "value": 0.25, "unit": "h"}
    ]}
  ]
}
